Data set [1] can be described thus: Binding affinity to melanin in water. Also on record: concentration or dose not given beside the values. The settings on record: tested as the 125I-labelled form.
The nature of data set [2]: Binding affinity to melanin in phosphate buffer solution. Details: concentration or dose not given beside the values. The settings on record: tested as the 125I-labelled form.
A short description of data set [3]: Partition coefficient, log P in phosphate buffer solution at pH 7.4. In kind it is physicochemical. The gist of the method: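 Shake-flask partition: 50 µM [¹²⁵I]-labelled compound in phosphate buffer pH 7.4 was mixed with 2 mL n-octanol. Each phase was γ-counted, P was taken as the octanol/buffer activity ratio, and log P was reported.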
A short description of data set [4]: Drug excretion in mouse B16-F0 cells bearing C57BL/6 mouse urine at 0.74 to 0.92 MBq, iv after 72 hrs. In kind it is ADME, organism-based. The note with it: in vivo. The method, boiled down:
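Urine was collected from two B16-F0 tumour-bearing C57BL6 mice for up to 72 h after iv tail-vein injection of the [¹²⁵I]-labelled compound (0.1 µmol). Samples were counted to give cumulative urinary excretion as %ID.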

A short description of data set [5]: Biodistribution in tumor of C57BL/6 mouse bearing mouse B16-F0 cells at 0.74 to 0.92 MBq, iv after 1 hr. In kind it is ADME, organism-based, Neoplasm. The note with it: in vivo. The gist of the method:
(§1)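 [¹²⁵I]-labelled compound given iv by tail vein (0.1 µmol per mouse) to male C57BL6 mice bearing s.c. B16-F0 flank tumours (5 × 10⁵ cells in PBS). Two mice per time point were killed by CO₂, frozen in liquid nitrogen and cut into 40 µm cryosections, eight slices per mouse. Slice radioactivity was read on a multiwire proportional counter, converted to kBq/g and reported as %ID/g.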

A short description of data set [6]: Biodistribution in tumor of C57BL/6 mouse bearing mouse B16-F0 cells at 0.74 to 0.92 MBq, iv after 3 hrs. The data set is classed as ADME, organism-based, Neoplasm. The note with it: in vivo. The gist of the method:
as §1

The nature of data set [7]: Biodistribution in tumor of C57BL/6 mouse bearing mouse B16-F0 cells at 0.74 to 0.92 MBq, iv after 6 hrs. In kind it is ADME, organism-based, Neoplasm. The note with it: in vivo. The method, boiled down:
as §1

Data set [8] in a line: Biodistribution in tumor of C57BL/6 mouse bearing mouse B16-F0 cells at 0.74 to 0.92 MBq, iv after 24 hrs. In kind it is ADME, organism-based, Neoplasm. The note with it: in vivo. The method, boiled down:
as §1

A short description of data set [9]: Biodistribution in tumor of C57BL/6 mouse bearing mouse B16-F0 cells at 0.74 to 0.92 MBq, iv after 72 hrs. The note with it: in vivo. In kind it is ADME, organism-based, Neoplasm. The method, boiled down:
as §1

Data set [10] can be described thus: Ratio of drug level in tumor to liver of C57BL/6 mouse bearing mouse B16-F0 cells at 0.74 to 0.92 MBq, iv after 1 hr. The data set is classed as ADME, organism-based. The note with it: in vivo. The method, boiled down: (§2)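 Tumour and organ radioactive concentrations came from whole-body cryosection counting (40 µm slices, eight per mouse, two mice per time) after tail-vein injection of the [¹²⁵I]-labelled compound (0.1 µmol) into male C57BL6 mice bearing s.c. B16-F0 melanoma. Each value is the ratio of the tumour concentration to the organ concentration.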

Data set [11] is described as follows: Ratio of drug level in tumor to liver of C57BL/6 mouse bearing mouse B16-F0 cells at 0.74 to 0.92 MBq, iv after 3 hrs. The settings on record: in vivo. In kind it is ADME, organism-based. The method, boiled down:
as §2

Data set [12] can be described thus: Ratio of drug level in tumor to lung of C57BL/6 mouse bearing mouse B16-F0 cells at 0.74 to 0.92 MBq, iv after 1 hr. The data set is classed as ADME, organism-based. The note with it: in vivo. The gist of the method:
as §2

Data set [13] can be described thus: Biodistribution in intestinal content of C57BL/6 mouse bearing mouse B16-F0 cells at 0.74 to 0.92 MBq, iv after 1 hr. The note with it: in vivo. The data set is classed as ADME, organism-based. The gist of the method: (§3)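 Male C57BL6 mice with s.c. left-flank B16-F0 melanoma (5 × 10⁵ cells in PBS). Two mice per time point frozen in liquid nitrogen after CO₂ sacrifice. Eight 40 µm whole-body cryosections per mouse read by multiwire proportional counter. cpm/mm² converted to kBq/g and expressed as %ID/g.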

A short description of data set [14]: Biodistribution in intestinal content of C57BL/6 mouse bearing mouse B16-F0 cells at 0.74 to 0.92 MBq, iv after 3 hrs. The data set is classed as ADME, organism-based. The note with it: in vivo. The gist of the method: as §3
Data set [15] can be described thus: Biodistribution in intestinal content of C57BL/6 mouse bearing mouse B16-F0 cells at 0.74 to 0.92 MBq, iv after 6 hrs. In kind it is ADME, organism-based. The note with it: in vivo. The method, boiled down:
as §3

Data set [16] is described as follows: Biodistribution in intestinal content of C57BL/6 mouse bearing mouse B16-F0 cells at 0.74 to 0.92 MBq, iv after 24 hrs. The data set is classed as ADME, organism-based. The settings on record: in vivo. The method, boiled down: as §3
A short description of data set [17]: Biodistribution in Stomach content of C57BL/6 mouse bearing mouse B16-F0 cells at 0.74 to 0.92 MBq, iv after 1 hr. The data set is classed as ADME, organism-based. The note with it: in vivo. The gist of the method:
as §3

Data set [18] in a line: Biodistribution in Stomach content of C57BL/6 mouse bearing mouse B16-F0 cells at 0.74 to 0.92 MBq, iv after 3 hrs. The data set is classed as ADME, organism-based. The note with it: in vivo. The gist of the method:
as §3

Data set [19] in a line: Biodistribution in Stomach content of C57BL/6 mouse bearing mouse B16-F0 cells at 0.74 to 0.92 MBq, iv after 6 hrs. The settings on record: in vivo. In kind it is ADME, organism-based. The gist of the method:
as §3

Data set [20] deals with Liver. The experiment in a line: Biodistribution in liver of C57BL/6 mouse bearing mouse B16-F0 cells at 0.74 to 0.92 MBq, iv after 1 hr. The settings on record: in vivo. In kind it is ADME, organism-based. The gist of the method: as §3
For data set [21], the system named is Liver. The data set is described as follows: Biodistribution in liver of C57BL/6 mouse bearing mouse B16-F0 cells at 0.74 to 0.92 MBq, iv after 3 hrs. The settings on record: in vivo. The data set is classed as ADME, organism-based. The method, boiled down: as §3
Data set [22] relates to Muscle tissue. The experiment in a line: Biodistribution in muscle of C57BL/6 mouse bearing mouse B16-F0 cells at 0.74 to 0.92 MBq, iv after 1 hr. The data set is classed as ADME, organism-based. The note with it: in vivo. The gist of the method: as §3
Data set [23] relates to Muscle tissue. The experiment in a line: Biodistribution in muscle of C57BL/6 mouse bearing mouse B16-F0 cells at 0.74 to 0.92 MBq, iv after 3 hrs. In kind it is ADME, organism-based. The settings on record: in vivo. The method, boiled down: as §3
The next data set relates to Pancreas. The data set is described as follows: Biodistribution in pancreas of C57BL/6 mouse bearing mouse B16-F0 cells at 0.74 to 0.92 MBq, iv after 1 hr. The data set is classed as ADME, organism-based. The note with it: in vivo. The method, boiled down:
as §3

The test system of a further data set is Lung. The experiment in a line: Biodistribution in lung of C57BL/6 mouse bearing mouse B16-F0 cells at 0.74 to 0.92 MBq, iv after 1 hr. The data set is classed as ADME, organism-based. The note with it: in vivo. The method, boiled down: as §3
The test system of another data set is Spleen. The experiment in a line: Biodistribution in spleen of C57BL/6 mouse bearing mouse B16-F0 cells at 0.74 to 0.92 MBq, iv after 1 hr. The data set is classed as ADME, organism-based. The note with it: in vivo. The gist of the method: as §1
Another data set has as its system Kidney. The data set is described as follows: Biodistribution in kidney of C57BL/6 mouse bearing mouse B16-F0 cells at 0.74 to 0.92 MBq, iv after 1 hr. In kind it is ADME, organism-based. The note with it: in vivo. The gist of the method:
as §3

Another data set concerns Blood. The experiment in a line: Biodistribution in blood of C57BL/6 mouse bearing mouse B16-F0 cells at 0.74 to 0.92 MBq, iv after 1 hr. The data set is classed as ADME, organism-based. The settings on record: in vivo. The gist of the method: as §3
The nature of data set [24]: Biodistribution in uvea of C57BL/6 mouse bearing mouse B16-F0 cells at 0.74 to 0.92 MBq, iv after 1 hr. In kind it is ADME, organism-based, Uveal tract. The settings on record: in vivo. The method, boiled down:
as §1

The nature of data set [25]: Biodistribution in uvea of C57BL/6 mouse bearing mouse B16-F0 cells at 0.74 to 0.92 MBq, iv after 3 hrs. The data set is classed as ADME, organism-based, Uveal tract. The note with it: in vivo. The gist of the method: as §1
Data set [26] is described as follows: Biodistribution in uvea of C57BL/6 mouse bearing mouse B16-F0 cells at 0.74 to 0.92 MBq, iv after 6 hrs. The note with it: in vivo. The data set is classed as ADME, organism-based, Uveal tract. The gist of the method: as §1
Data set [27] in a line: Biodistribution in uvea of C57BL/6 mouse bearing mouse B16-F0 cells at 0.74 to 0.92 MBq, iv after 24 hrs. The data set is classed as ADME, organism-based, Uveal tract. The settings on record: in vivo. The method, boiled down: as §1
Data set [28] in a line: Biodistribution in uvea of C57BL/6 mouse bearing mouse B16-F0 cells at 0.74 to 0.92 MBq, iv after 72 hrs. In kind it is ADME, organism-based, Uveal tract. The note with it: in vivo. The gist of the method:
as §1

Consider `CCN(CC)CCNC(=O)c1cc2c(I)cccc2cn1`, for which the Activity in data set [1] amounted to 87%; in data set [2], 45.2%.

Consider `CCN(CC)CCNC(=O)c1ccc2cncc(I)c2n1`, for which the Activity in data set [1] was found to be 44.8%; in data set [2], 35.3%.

By logD is commonly meant the decadic logarithm of the distribution of all forms, ionised or not, between an organic phase and buffer at a given pH. Regarding `CCN(CC)CCNC(=O)c1cn2cc([125I])ccc2n1.Cl.Cl`, the log distribution coefficient (logD) in data set [3] was found to be 0.71. The compound further had an Activity in [4] of 36.8%. In addition, the Drug uptake turned out to be 5.7 % ID/g in data set [5]; 7.1 % ID/g in data set [6]; 8.1 % ID/g in [7]; 8 % ID/g in data set [8]; 2.7 % ID/g in data set [9]; 9.48 % ID/g in data set [13]. Also, the Drug uptake in data set [14] is 78.03 % ID/g; in data set [15], 56.39 % ID/g; in data set [16], 2.68 % ID/g; in data set [17] it was 4.55 % ID/g; in data set [18], 5.19 % ID/g; in data set [19] it was 16.57 % ID/g. Also, the Drug uptake worked out at 3.97 % ID/g with Liver [20]; 0.99 % ID/g in the data set on Liver [21]; 0.51 % ID/g in the data set on Muscle tissue [22]; 0.09 % ID/g in the data set on Muscle tissue [23]; 7.52 % ID/g with Pancreas; 2.42 % ID/g in the data set on Lung. In addition, the Drug uptake with Spleen is 13.07 % ID/g; in the data set on Kidney, 2.99 % ID/g; in the data set with Blood, 0.68 % ID/g; in data set [24], 17.43 % ID/g; in [25], 19.18 % ID/g; in data set [26], 26.81 % ID/g. The Drug uptake in data set [27] came to 11.54 % ID/g; in [28], 9.55 % ID/g. The Ratio is reported as 1.43 in [10], 7.21 in data set [11] and 2.34 in [12].

Regarding `CCN(CC)CCNC(=O)c1ccc2cc(I)ccc2c1`, the Activity amounted to 80.8% in data set [1] and 50.9% in [2].

Regarding `CCN(CC)CCNC(=O)c1cn2cc(I)ccc2n1`, the figures for the Activity in data set [1] and in data set [2] were 75.3% and 11.6%, respectively.

Consider `CCN(CC)CCNC(=O)c1c[nH]c2ccc(I)cc2c1=O`, for which the Activity worked out at 86.7% in data set [1] and 59% in data set [2].

Take `CCN(CC)CCNC(=O)c1cc2cc(I)ccc2o1`: the Activity in data set [1] is 87%; in data set [2] it was 45.2%.
